Experimental data collected from several papers.
Lines come from different studies, so protocols differ.
ADRA1B: Alpha-1B adrenergic receptor (ADRA1B, Homo sapiens, UniProt P35368)
PPARA: Peroxisome proliferator-activated receptor alpha (PPARA, Homo sapiens, UniProt Q07869)
CASP1: Caspase-1 (CASP1, Homo sapiens, UniProt P29466)

CCCC[C@H](NC(=O)C1CN(C)C1)c1ncc(-c2cc3ccccc3nc2OC)[nH]1 — Ki (Histone deacetylase 3 (HDAC3, Homo sapiens, UniProt O15379); enzyme activity; inhibitor): 273 nM
CC[C@H](C)[C@H](NC(=O)[C@H](CCCNC(=N)N)NC(=O)[C@H](CCCNC(=N)N)NC(=O)[C@H](CC(C)C)NC(=O)CNC(=O)[C@H](CCC(N)=O)NC(=O)[C@H](C)NC(=O)[C@@H](NC(=O)[C@H](Cc1c[nH]c2ccccc12)NC(=O)[C@@H](NC(=O)[C@H](CCC(=O)O)NC(=O)[C@@H]1CCCN1C(=O)[C@H](CCCNC(=N)N)NC(C)=O)[C@@H](C)CC)[C@@H](C)CC)C(=O)NCC(=O)N[C@@H](CC(=O)O)C(=O)N[C@H](C(=O)N[C@@H](Cc1c[nH]c2ccccc12)C(=O)N[C@@H](CC(N)=O)C(=O)N[C@@H](C)C(=O)N[C@@H](Cc1ccc(O)cc1)C(=O)N[C@@H](Cc1ccc(O)cc1)C(=O)N[C@@H](C)C(=O)N[C@@H](CCCNC(=N)N)C(N)=O)[C@@H](C)O — Ki (Bcl-2-related protein A1 (Homo sapiens, UniProt Q16548); ligand displacement; FP; pH 7.8): 8 nM
CCCCN1CCC(COC(=O)c2ccc(N)c(OCF)c2)CC1 — Ki (ADRA1B; cell-free assay; radioligand): > 10000 nM
O=S(=O)(Nc1ccc[nH]c1=S)c1cccs1 — Ki (Insulin-degrading enzyme (IDE, Homo sapiens, UniProt P14735); enzyme activity; inhibitor; fluorescence): 77000 nM
NCCCCC(c1ccccc1)(c1ccccc1)c1ccccc1 — Ki (Kinesin-like protein KIF11 (KIF11, Homo sapiens, UniProt P52732); ATPase activity; inhibitor): 1670 nM
O=C1c2ccccc2CCN1CCCCN1CCN(c2cccc(Cl)c2Cl)CC1 — Ki (ADRA1B; ligand displacement; radioligand): 649 nM
Cc1c(C)n(Cc2ccc(-c3ccccc3C(=O)O)cc2)c2ccc(C(=O)N[C@@H](C)c3ccc([N+](=O)[O-])cc3)cc12 — Ki (PPARA; ligand displacement; TR-FRET): 11200 nM
O=C1c2ccccc2CCCN1CCCCN1CCN(c2ccccn2)CC1 — Ki (ADRA1B; ligand displacement; radioligand): 2540 nM
CC(=O)N[C@@H](CC(C)C)C(=O)N[C@@H](CC(C)C)C(=O)N[C@@H](CCCN=C(N)N)C(=O)N[C@H](C(=O)N[C@@H](CCCCN)C(=O)N[C@@H](CCCN=C(N)N)C(N)=O)C(C)C — Ki (Neuroendocrine convertase 2 (Homo sapiens, UniProt P16519); enzyme activity; inhibitor): 1600 nM
O=c1c(O)c(-c2ccc(O)cc2)oc2cc(O)cc(O)c12 — Ki (CASP1; enzyme activity; inhibitor; fluorescence): > 300000 nM
O=C(Nc1ccc(Oc2ncccn2)cc1C(=O)O)c1ccc(Cl)cc1Cl — Ki (PPARA; ligand displacement; TR-FRET): 4420 nM
O=c1cc(-c2ccc(O)c(O)c2)oc2cc(O)cc(O)c12 — Ki (CASP1; enzyme activity; inhibitor; fluorescence): 119000 nM
CC(=O)N[C@@H](CCCNC(=N)N)C(=O)NCC(=O)NCC(=O)N1CCC[C@H]1B(O)O — Ki (Prolyl endopeptidase (PREP, Homo sapiens, UniProt P48147); enzyme activity; inhibitor; fluorescence): 1.6 nM
